Compound activity from PubChem.
IDE act: human IDE activators in live cells, primary screen, fluorescence polarization, HEK cells, FAbeta-B substrate | Insulin-degrading enzyme (Homo sapiens), P14735 | FAbeta-B cleavage; 0% vehicle, 100% cell-free pure enzyme wells | activation, % at 5.96 µM | hit rate 0.073% among 340,000 | AID 493087, 2011;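 active = activation above the mean of all tested compounds plus 3 SD, set per screening campaign, cut at about 17% in these data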
CSN inh: inhibitors of CSN-mediated cullin deneddylation, primary screen, biochemical, fluorescence polarization, uHTS; Purified CSN, SCF-Nedd8-OG deneddylation; inhibition, % at 12.5 µM; hit rate 0.38% among 360,000; AID 651999, 2013;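 active = pattern-corrected inhibition above about 35%, with an unprinted fluorescence ratio check between 0.5 and 1.5, limit read from the data, passing the limit was not always enough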;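 also: 0% = enzyme with substrate and 100% = substrate without enzyme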
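Test system: Human Csn5 produced in HEK293T cells | Compound: 12.5 µM single point | Times: 90 min, room temperature | Signal: Fluorescence polarization readout | Read-out basis: % inhibition of substrate cleavage by Csn5 | Controls: no-enzyme wells high, enzyme-with-substrate wells low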
IDE inh: human IDE inhibitors in live cells, primary screen, fluorescence polarization, HEK cells, FAbetaB substrate; Insulin-degrading enzyme (Homo sapiens), P14735; FAbetaB cleavage; inhibition, % at 5.59 µM; hit rate 0.41% among 320,000; AID 434962, 2010;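 active = percent inhibition above the average of all tested compounds plus 3 SD, set per screening campaign, cut at about 16% in these data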;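 also: IDE supplied by intact live HEK cells; FP after avidin binding of uncleaved biotin substrate so inhibition keeps polarization high; 0% = DMSO wells and 100% = 60 µM reference IDE inhibitor Ii1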
HNF4A DNA FP: change in binding of human HNF4A to DNA, primary screen, biochemical, fluorescence polarization, FITC-DNA; Hepatocyte nuclear factor 4-alpha (Homo sapiens), P41235; 1 h; activity change, % at 10 µM; hit rate 0.3% among 360,000; in the data active = activity change above about 30%, passing the limit was not always enough
TPT1 inh: Candida albicans TPT1 enzyme inhibitors, primary screen, biochemical, fluorescence polarization | hit rate 0.81% among 300,000 | recombinant caTPT1, FP RNA substrate dephosphorylation | inhibition, % at 5 µM | AID 1962, 2009 | tRNA 2'-phosphotransferase TPT1 (Candida albicans SC5314);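 active = inhibition above the mean of all tested compounds plus 3 SD, set per screening campaign, cut at about 24% in these data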;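 also: plate controls were DMSO alone for no effect and ferristatin control at 100 nM for full effect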
HNF4a DNA conf: change in HNF4A binding to DNA, retest, confirmation, biochemical, fluorescence polarization, FITC-DNA | shares compounds with HNF4A DNA FP | 1 h | activity change, % at 12.5 µM | hit rate 99% among 210; call rule not given here
Starred values were filed as active, the others as inactive. Hits are enriched below; roughly 1.4% of the tested compounds scored in any of these assays.

`CCN(CC)CCCN(C(=O)c1ccc(Br)cc1)c1nc(-c2ccc(OC)cc2)cs1` gave IDE act 4.2, CSN inh -4.2, IDE inh 6.4, HNF4A DNA FP 3.1 and TPT1 inh -0.9.
For Cc1ccc2sc(N(CCCN(C)C)C(=O)c3nc4ccccc4s3)nc2c1C the results were IDE act 15.5, CSN inh 107.0*, IDE inh 4.6, HNF4A DNA FP 216.9*, TPT1 inh 0.2 and HNF4a DNA conf 205.1*.
C#CCNC(=O)c1cc(-c2ccccc2)sc1N was read as CSN inh 22.4, HNF4A DNA FP 67.1* and HNF4a DNA conf 79.8*.
O=C(Nc1nccs1)c1cc(-c2ccccn2)nc2c(Cl)cccc12 was read as IDE act -1.1, CSN inh 26.4, IDE inh -3.4, HNF4A DNA FP 72.5*, TPT1 inh -1.2 and HNF4a DNA conf 45.4*.
`O=C(c1ccc([N+](=O)[O-])s1)N1CCc2ccccc21` gave IDE act 1.6, CSN inh 19.1, IDE inh 2.6, HNF4A DNA FP 66.7*, TPT1 inh 1.1 and HNF4a DNA conf 52.9*.
For CCC(CC)Nc1ccc(C(CC(N)=O)NC(=O)Cc2ccc(Br)cc2)cc1[N+](=O)[O-] (stereo not drawn) the results were IDE act 1.9, CSN inh 31.9, IDE inh -1.8, HNF4A DNA FP 52.0*, TPT1 inh 20.6 and HNF4a DNA conf 36.8*.
`OC(COc1ccc(C2C=CCC2)cc1)CN1CCCCC1` (stereo not drawn) gave IDE act 5.6, CSN inh 6.5, IDE inh 2.8, HNF4A DNA FP 41.7*, TPT1 inh -0.7 and HNF4a DNA conf 39.2*.
`Cc1cc(C)c(NC(=O)CSCc2nc3sc(C)c(C)c3c(=O)[nH]2)c(Cl)c1` gave IDE act -9.1, CSN inh 17.6, IDE inh -1.2, HNF4A DNA FP 43.5* and HNF4a DNA conf 73.5*.
Screening CC(=O)Nc1nc2n(n1)C(c1ccccc1)C=C(c1ccccc1)N2 (stereo not drawn) returned IDE act 3.7, CSN inh -4.5, IDE inh 2.3, HNF4A DNA FP -14.1 and TPT1 inh -21.8.
`O=C(N/N=C/c1cccnc1)c1ccc(NC(=O)c2cccc(Cl)c2)cc1` gave IDE act -1.5, CSN inh 108.4*, IDE inh 10.9, HNF4A DNA FP 107.7*, TPT1 inh -1.0 and HNF4a DNA conf 151.9*.
N=c1n(CC(=O)c2ccc([N+](=O)[O-])cc2)c2ccccc2n1Cc1ccc(Cl)cc1 was read as IDE act 5.1, CSN inh 12.4, IDE inh 4.2, HNF4A DNA FP 39.7*, TPT1 inh 3.3 and HNF4a DNA conf 118.8*.
Screening COc1ccc(-n2c(SCC(=O)Nc3nccs3)nc3sc4c(c3c2=O)CCN(C)C4)cc1 returned IDE act -5.0, CSN inh -0.5, IDE inh 8.1, HNF4A DNA FP 5.8 and TPT1 inh 11.1.
For COC1=CC(C)C2CC3OC(O)CC4C(C)=C(OC)C(=O)C(C2(C)C1=O)C34C (stereo not drawn) the results were CSN inh -2.7 and HNF4A DNA FP -1.7.
For COc1ccc(CN2C(=O)CN(S(C)(=O)=O)CC2(C)C(=O)NCc2ccccc2)cc1OC (stereo not drawn) the results were CSN inh -0.6 and HNF4A DNA FP -2.2.
CC1=Nc2ccccc2/C1=C/c1c(C)[nH]c2ccccc12 was read as IDE act 0.7, CSN inh -3.6 and HNF4A DNA FP 4.3.
For CC(=O)Nc1cc2c(cc1[N+](=O)[O-])-c1ccc(F)cc1C2 the results were IDE act 5.0, CSN inh 5.7, HNF4A DNA FP 32.5* and HNF4a DNA conf 39.2*.
Screening COc1cc(/C=C/CNC[C@H]2O[C@@H](n3cnc4c(N)ncnc43)[C@H](O)[C@@H]2O)ccc1O returned CSN inh -0.5 and HNF4A DNA FP 2.0.
`C#CCOCCOCCOCCNc1nc(N2CCN(C(=O)[C@H](CCCCN)n3cc([C@@H](N)C(C)CC)nn3)CC2)nc(N2CCN(C(=O)[C@H](CCCCN)n3cc([C@@H](N)CC(C)C)nn3)CC2)n1` (stereo partly drawn) gave IDE act 0.1, CSN inh 68.9*, IDE inh 3.0, HNF4A DNA FP 71.9*, TPT1 inh 1.8 and HNF4a DNA conf 111.9*.
NC(=O)CC(NC(=O)Cc1cccc2ccccc12)c1ccc(NC2CCCCC2)c([N+](=O)[O-])c1 (stereo not drawn) was read as IDE act 6.3, CSN inh 24.2, IDE inh 0.3, HNF4A DNA FP 50.8*, TPT1 inh 9.5 and HNF4a DNA conf 55.8*.
CCc1nc2ccc(C(=O)N3CCN(C(=O)c4ccco4)CC3)cn2c1N(CCC(C)C)CCN(C)C was read as CSN inh -9.0 and HNF4A DNA FP -7.8.
For Cn1c(/C=C/c2ccccc2)nc2ccccc2c1=O the results were IDE act -1.4, CSN inh 0.9, IDE inh 7.2, HNF4A DNA FP -3.4 and TPT1 inh -2.4.
For CCN(CC)CCNC(=O)c1c(O)c2c([nH]c1=O)CCCC2 the results were IDE act -1.8, CSN inh -2.3, IDE inh -1.1, HNF4A DNA FP 4.9 and TPT1 inh 1.1.
For O=C(OCc1ccccc1)N(CCCCN(CCCNCc1ccccc1)C(=O)OCc1ccccc1)CCCNCc1ccccc1 the results were IDE act 5.8, CSN inh -0.9 and HNF4A DNA FP 3.3.
Screening N=c1n(CC(=O)c2ccc([N+](=O)[O-])cc2)c2ccccc2n1Cc1ccccc1 returned IDE act -1.5, CSN inh 30.7, IDE inh 4.0, HNF4A DNA FP 67.6*, TPT1 inh 9.2 and HNF4a DNA conf 106.9*.
For COc1cccc(/C=C2\SC(=S)N(CCCC(=O)Nc3cc(C)on3)C2=O)c1 the results were IDE act 3.6, CSN inh 35.7*, IDE inh 1.0, HNF4A DNA FP 47.2*, TPT1 inh 2.9 and HNF4a DNA conf 66.9*.
Screening O=C(NCc1ccccc1)c1cc(C2CCCN(C(=O)C3CCCCC3)C2)on1 (stereo not drawn) returned CSN inh -3.5 and HNF4A DNA FP 1.2.
